Assay results taken from ChEMBL document CHEMBL3232993, “Design, synthesis, and structure-activity relationship of a novel series of GluN2C-selective potentiators” (J Med Chem, 2014).
Active and inactive are the calls of the source. No cut-off for these calls is given here.

Experiments:
[1] = molecular target: T1, Glutamate NMDA receptor; Grin1/Grin2c (Rattus norvegicus) (UniProt P35439+Q00961); test: Potentiation of rat recombinant GluN1/GluN2C expressed in Xenopus laevis oocytes assessed as increase in glutamate/glycine-induced current response at 30 uM by two-electrode voltage clamp technique relative to control; format: cell-based
How it was run: (§1)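 Two-electrode voltage clamp at −40 mV on Xenopus oocytes coexpressing GluN1 with GluN2A, 2B, 2C or 2D. […] Compounds came from 20 mM DMSO stocks, with 0.05–0.5% final DMSO. Some GluN2A oocytes were injected with K-BAPTA to limit current run-up. Recording solution was pH 7.4, 23 °C.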

[2] = molecular target: T2, Ionotropic glutamate receptor NMDA 1/2D (Rattus norvegicus) (UniProt P35439+Q62645); test: Activity at rat recombinant GluN1/GluN2D expressed in Xenopus laevis oocytes assessed as current response at 100 uM relative to control
[3] = molecular target: T3, Glutamate NMDA receptor; Grin1/Grin2b (Rattus norvegicus) (UniProt P35439+Q00960); test: Activity at rat recombinant GluN1/GluN2B expressed in Xenopus laevis oocytes assessed as current response at 100 uM relative to control
[4] = molecular target: T4, Glutamate NMDA receptor; Grin1/Grin2a (Rattus norvegicus) (UniProt P35439+Q00959); test: Potentiation of rat recombinant GluN1/GluN2A expressed in Xenopus laevis oocytes assessed as increase in glutamate/glycine-induced current response at 30 uM by two-electrode voltage clamp technique relative to control; format: cell-based; how it was run: as §1
[5] = molecular target: Glutamate NMDA receptor; Grin1/Grin2c (Rattus norvegicus, UniProt P35439+Q00961); test: Potentiation of rat recombinant GluN1/GluN2C expressed in Xenopus laevis oocytes assessed as increase in glutamate/glycine-induced current response by two-electrode voltage clamp technique relative to control; format: cell-based
[6] = molecular target: T2, Ionotropic glutamate receptor NMDA 1/2D (Rattus norvegicus); test: Potentiation of rat recombinant GluN1/GluN2D expressed in Xenopus laevis oocytes assessed as increase in glutamate/glycine-induced current response at 30 uM by two-electrode voltage clamp technique relative to control; format: cell-based; how it was run: as §1
[7] = molecular target: T4, Glutamate NMDA receptor; Grin1/Grin2a (Rattus norvegicus); test: Activity at rat recombinant GluN1/GluN2A expressed in Xenopus laevis oocytes assessed as current response at 100 uM relative to control
[8] = molecular target: T3, Glutamate NMDA receptor; Grin1/Grin2b (Rattus norvegicus); test: Potentiation of rat recombinant GluN1/GluN2B expressed in Xenopus laevis oocytes assessed as increase in glutamate/glycine-induced current response at 30 uM by two-electrode voltage clamp technique relative to control; format: cell-based; how it was run: as §1
[9] = molecular target: Glutamate NMDA receptor; Grin1/Grin2a (Rattus norvegicus, UniProt P35439+Q00959); test: Inhibition of rat recombinant GluN1/GluN2A expressed in Xenopus laevis oocytes assessed as reduction in current response; format: cell-based
[10] = molecular target: Glutamate NMDA receptor; Grin1/Grin2b (Rattus norvegicus, UniProt P35439+Q00960); test: Inhibition of rat recombinant GluN1/GluN2B expressed in Xenopus laevis oocytes assessed as reduction in current response; format: cell-based
[11] = molecular target: Ionotropic glutamate receptor NMDA 1/2D (Rattus norvegicus, UniProt P35439+Q62645); test: Inhibition of rat recombinant GluN1/GluN2D expressed in Xenopus laevis oocytes assessed as reduction in current response; format: cell-based
Homo sapiens [12] = species on record: Homo sapiens; test: Potentiation of recombinant glycine receptor (unknown origin)
Homo sapiens [13] = species on record: Homo sapiens; test: Potentiation of recombinant purinergic receptor (unknown origin)
[14] = molecular target: T1, Glutamate NMDA receptor; Grin1/Grin2c (Rattus norvegicus); test: Potentiation of rat recombinant GluN1/GluN2C expressed in Xenopus laevis oocytes assessed as glutamte/glycine-induced current response at 20 uM at 30 mV; format: cell-based
[15] = molecular target: T1, Glutamate NMDA receptor; Grin1/Grin2c (Rattus norvegicus); test: Agonist activity at rat recombinant GluN1/GluN2C expressed in Xenopus laevis oocytes by two-electrode voltage clamp technique relative to control; format: cell-based
Homo sapiens [16] = species on record: Homo sapiens; test: Potentiation of recombinant GABA receptor (unknown origin)
Homo sapiens [17] = species on record: Homo sapiens; test: Potentiation of recombinant kainate receptor (unknown origin)
[18] = molecular target: Glutamate receptor 1 (Rattus norvegicus) (UniProt P19490); test: Potentiation of recombinant homomeric GluA1 AMPA receptor (rat) at 30 uM relative to control
Homo sapiens [19] = species on record: Homo sapiens; test: Potentiation of recombinant serotonin receptor (unknown origin)
[20] = molecular target: Glutamate receptor ionotropic, kainate 2 (Rattus norvegicus) (UniProt P42260); test: Potentiation of recombinant homomeric GluK2 receptor (rat) at 120 uM relative to control
[21] = molecular target: T1, Glutamate NMDA receptor; Grin1/Grin2c (Rattus norvegicus); test: Potentiation of rat recombinant GluN1/GluN2C expressed in Xenopus laevis oocytes assessed as increase in glutamate/glycine-induced current response at 100 uM by two-electrode voltage clamp technique relative to control; format: cell-based; how it was run: as §1
Homo sapiens [22] = species on record: Homo sapiens; test: Potentiation of recombinant nicotinic receptor (unknown origin)
[23] = molecular target: T1, Glutamate NMDA receptor; Grin1/Grin2c (Rattus norvegicus); test: Effect on rat recombinant GluN1/GluN2C expressed in Xenopus laevis oocytes assessed as reversal potential of glycine/glutamate-induced current response (reference value: -5.1 +/- 0.8 mV); format: cell-based
How it was run: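 Reversal potential of GluN1/GluN2C currents in cRNA-injected Xenopus oocytes by two-electrode voltage clamp. […] Recording solution was Ba²⁺-containing HEPES saline, pH 7.4, 23 °C.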

[24] = molecular target: T1, Glutamate NMDA receptor; Grin1/Grin2c (Rattus norvegicus); test: Potentiation of rat recombinant GluN1/GluN2C expressed in Xenopus laevis oocytes assessed as glutamte/glycine-induced current response at 20 uM at -40 mV; format: cell-based
[25] = molecular target: T1, Glutamate NMDA receptor; Grin1/Grin2c (Rattus norvegicus); test: Potentiation of rat recombinant GluN1/GluN2C expressed in Xenopus laevis oocytes assessed as glycine-induced current response at 68 uM by two-electrode voltage clamp technique; format: cell-based
[26] = molecular target: T1, Glutamate NMDA receptor; Grin1/Grin2c (Rattus norvegicus); test: Potentiation of rat recombinant GluN1/GluN2C expressed in Xenopus laevis oocytes assessed as glutamate-induced current response at 68 uM by two-electrode voltage clamp technique; format: cell-based

Chain of Glutamate receptor 1 (Rattus norvegicus) (P19490 whole entry, looked up): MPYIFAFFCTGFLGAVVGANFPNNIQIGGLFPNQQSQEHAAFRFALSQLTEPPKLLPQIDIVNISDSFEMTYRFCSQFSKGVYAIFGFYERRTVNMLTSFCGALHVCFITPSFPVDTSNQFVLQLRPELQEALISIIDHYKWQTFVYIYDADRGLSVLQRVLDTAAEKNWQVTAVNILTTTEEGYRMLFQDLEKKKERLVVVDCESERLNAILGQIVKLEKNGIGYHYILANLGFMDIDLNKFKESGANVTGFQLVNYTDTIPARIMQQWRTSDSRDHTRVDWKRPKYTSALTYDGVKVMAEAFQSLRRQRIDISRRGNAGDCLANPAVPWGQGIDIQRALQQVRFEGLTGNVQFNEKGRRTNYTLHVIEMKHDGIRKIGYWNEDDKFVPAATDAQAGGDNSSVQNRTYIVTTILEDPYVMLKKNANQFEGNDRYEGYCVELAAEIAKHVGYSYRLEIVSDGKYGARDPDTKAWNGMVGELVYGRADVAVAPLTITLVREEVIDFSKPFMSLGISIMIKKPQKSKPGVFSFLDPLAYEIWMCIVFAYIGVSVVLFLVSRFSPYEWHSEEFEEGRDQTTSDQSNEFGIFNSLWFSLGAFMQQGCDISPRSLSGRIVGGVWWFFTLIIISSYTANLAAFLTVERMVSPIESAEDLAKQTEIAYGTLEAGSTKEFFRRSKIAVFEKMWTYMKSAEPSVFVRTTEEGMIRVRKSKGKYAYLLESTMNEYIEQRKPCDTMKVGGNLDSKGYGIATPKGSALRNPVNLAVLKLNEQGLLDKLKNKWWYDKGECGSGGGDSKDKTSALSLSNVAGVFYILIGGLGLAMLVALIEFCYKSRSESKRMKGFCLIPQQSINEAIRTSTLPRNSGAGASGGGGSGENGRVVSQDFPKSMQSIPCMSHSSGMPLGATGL
Chain of Glutamate receptor ionotropic, kainate 2 (Rattus norvegicus) (P42260 whole entry, looked up): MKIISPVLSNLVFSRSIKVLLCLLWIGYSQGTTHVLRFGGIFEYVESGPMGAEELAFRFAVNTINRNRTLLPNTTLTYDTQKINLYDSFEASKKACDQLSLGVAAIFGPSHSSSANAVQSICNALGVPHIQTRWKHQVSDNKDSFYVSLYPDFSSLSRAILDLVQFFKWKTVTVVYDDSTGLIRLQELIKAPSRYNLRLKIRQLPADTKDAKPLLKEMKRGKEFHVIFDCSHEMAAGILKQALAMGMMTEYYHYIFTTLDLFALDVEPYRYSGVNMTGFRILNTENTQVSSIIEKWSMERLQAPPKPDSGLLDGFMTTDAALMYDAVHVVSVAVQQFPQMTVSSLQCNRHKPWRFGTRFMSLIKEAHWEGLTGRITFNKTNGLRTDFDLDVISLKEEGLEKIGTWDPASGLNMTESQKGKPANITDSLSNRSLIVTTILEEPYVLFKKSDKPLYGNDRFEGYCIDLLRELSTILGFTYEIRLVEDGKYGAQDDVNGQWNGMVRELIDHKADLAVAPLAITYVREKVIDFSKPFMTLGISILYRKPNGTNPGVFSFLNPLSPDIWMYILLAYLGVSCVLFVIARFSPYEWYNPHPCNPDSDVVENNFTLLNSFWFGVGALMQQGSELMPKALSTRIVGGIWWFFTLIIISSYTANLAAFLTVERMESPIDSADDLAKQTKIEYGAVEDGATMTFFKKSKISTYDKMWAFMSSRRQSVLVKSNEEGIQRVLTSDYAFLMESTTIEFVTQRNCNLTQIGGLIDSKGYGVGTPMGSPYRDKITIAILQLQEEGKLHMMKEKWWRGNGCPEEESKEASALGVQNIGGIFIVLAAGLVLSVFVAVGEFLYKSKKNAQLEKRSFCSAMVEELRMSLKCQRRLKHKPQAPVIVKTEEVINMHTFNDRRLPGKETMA

SMILES	Activity [1]	max activation [1]	Activity [4]	EC50 [5]	Activity [6]	Activity [8]	other results
COC(=O)c1ccc(C2C(C(=O)c3cccc(O)c3)=C(O)C(=O)N2CCc2c[nH]c3ccccc23)cc1 (stereo not drawn)	169%	176%	89%	7 µM	69%	65%	residual activity [2]: 48%; residual activity [3]: 42%; residual activity [7]: 76%
CCOC(=O)c1ccc(C2C(C(C)=O)=C(O)C(=O)N2CCc2c[nH]c3ccccc23)cc1 (stereo not drawn)	201%	237%	104%	15 µM	91%	83%	–
COC(=O)c1ccc(C2C(C(C)=O)=C(OC(C)=O)C(=O)N2CCc2c[nH]c3ccccc23)cc1 (stereo not drawn)	120%	173%	95%	52 µM	92%	90%	–
COC(=O)c1ccc(C2C(C(=O)c3ccccc3)=C(O)C(=O)N2CCc2c[nH]c3ccccc23)cc1 (stereo not drawn)	143%	161%	116%	17 µM	79%	85%	–
COC(=O)c1ccc(C2C(C(=O)c3ccncc3)=C(O)C(=O)N2CCc2cccc3ccccc23)cc1 (stereo not drawn)	34%	–	44%	–	18%	20%	IC50 [9]: 18 µM; IC50 [10]: 7.2 µM; IC50 [11]: 5.7 µM
COC(=O)c1ccc(C2C(C(=O)c3cccnc3)=C(O)C(=O)N2CCc2c[nH]c3cc(Cl)ccc23)cc1 (stereo not drawn)	170%	204%	93%	8.5 µM	86%	66%	–
COC(=O)c1ccc(C2C(C(=O)c3cccc(F)c3)=C(O)C(=O)N2CCc2c[nH]c3ccccc23)cc1 (stereo not drawn)	133%	136%	98%	11 µM	78%	83%	–
COC(=O)c1ccc(C2C(C(C)=O)=C(O)C(=O)N2CCc2c[nH]c3ccccc23)cc1 (stereo not drawn)	196%	275%	–	–	–	–	Activity (Homo sapiens [12]): inactive; Activity (Homo sapiens [13]): inactive; Activity [14]: 180%; Activity [15]: inactive; Activity (Homo sapiens [16]): inactive; Activity (Homo sapiens [17]): inactive; Activity [18]: 97%; Activity (Homo sapiens [19]): inactive; Activity [20]: 95%; max activation [21]: 238%; Activity (Homo sapiens [22]): inactive; Activity [23]: -5 mV; Activity [24]: 202%; Activity [25]: inactive; Activity [26]: inactive
COC(=O)c1ccc(C2C(C(C)=O)=C(O)C(=O)N2CCc2c[nH]c3ccccc23)c(C)c1 (stereo not drawn)	129%	165%	101%	35 µM	85%	95%	–
COC(=O)c1ccc(C2C(C(C)=O)=C(O)C(=O)N2CCc2c[nH]c3ccccc23)c(O)c1 (stereo not drawn)	173%	202%	107%	15 µM	88%	86%	–
CCOC(=O)c1ccc(C2C(C(=O)c3cccnc3)=C(O)C(=O)N2CCc2c[nH]c3ccccc23)cc1 (stereo not drawn)	201%	207%	97%	8.2 µM	83%	71%	–
COC(=O)c1ccc(C2C(C(=O)c3cccnc3)=C(O)C(=O)N2CCc2c[nH]c3cc(C)ccc23)cc1 (stereo not drawn)	219%	218%	103%	4.3 µM	86%	82%	–
COC(=O)c1ccc(C2C(C(=O)c3cccnc3)=C(O)C(=O)N2CCc2c[nH]c3cc(OC)ccc23)cc1 (stereo not drawn)	194%	204%	84%	8 µM	85%	98%	–
COC(=O)c1ccc(C2C(C(C)=O)=C(O)C(=O)N2CCc2c[nH]c3c(C)cccc23)cc1 (stereo not drawn)	121%	139%	98%	25 µM	92%	81%	–
COC(=O)c1ccc(C2C(C(C)=O)=C(O)C(=O)N2CCc2c[nH]c3ccccc23)c(OC)c1 (stereo not drawn)	132%	183%	102%	46 µM	100%	83%	–
COC(=O)c1ccc(C2C(C(=O)c3cccnc3)=C(O)C(=O)N2CCc2c[nH]c3c(F)cccc23)cc1 (stereo not drawn)	161%	191%	105%	18 µM	86%	84%	–
COC(=O)c1ccc(C2C(C(=O)c3cccnc3)=C(O)C(=O)N2CCc2c(C)[nH]c3ccccc23)cc1 (stereo not drawn)	174%	204%	82%	13 µM	82%	77%	–
COC(=O)c1ccc(C2C(C(C)=O)=C(O)C(=O)N2CCc2c[nH]c3ccccc23)cc1O (stereo not drawn)	123%	151%	81%	29 µM	90%	79%	–
CCOC(=O)c1ccc(C2C(C(C)=O)=C(O)C(=O)N2CCc2c[nH]c3ccccc23)c(O)c1 (stereo not drawn)	145%	194%	110%	40 µM	88%	100%	–
CCOC(=O)c1ccc(C2C(C(=O)c3ccncc3)=C(O)C(=O)N2CCc2c[nH]c3ccccc23)cc1 (stereo not drawn)	223%	245%	109%	9.7 µM	86%	91%	–
COC(=O)c1ccc(C2C(C(C)=O)=C(OC)C(=O)N2CCc2c[nH]c3ccccc23)cc1 (stereo not drawn)	127%	163%	109%	37 µM	82%	91%	–
CCOC(=O)c1ccc(C2C(C(C)=O)=C(O)C(=O)N2CCc2c(C)[nH]c3ccccc23)cc1 (stereo not drawn)	220%	265%	108%	13 µM	85%	99%	–
COC(=O)c1ccc(C2C(C(C)=O)=C(O)C(=O)N2CCc2c[nH]c3ccccc23)c(Cl)c1 (stereo not drawn)	139%	191%	103%	36 µM	90%	87%	–
COC(=O)c1ccc(C2C(C(=O)C(C)C)=C(O)C(=O)N2CCc2c[nH]c3ccccc23)cc1 (stereo not drawn)	–	–	95%	61 µM	89%	87%	max activation [21]: 119%
